Test results published in ChEMBL document CHEMBL4321819, “Simple Structural Modifications Converting a Bona fide MDM2 PROTAC Degrader into a Molecular Glue Molecule: A Cautionary Tale in the Design of PROTAC Degraders” (J Med Chem, 2019).
The source made the active and inactive calls. The rule behind the calls is not given here.

Tests used:
MDA-MB-468 [1] = test: Antiproliferative activity against human MDA-MB-468 cells harboring mutant p53 assessed as cell growth inhibition after 4 days by WST-8 assay; format: functional, cell-based; conditions: MDA-MB-468, 96 h
Outline: (§1)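 Leukemia cells seeded at 10000–20000 cells/well, breast cancer lines at 5000–10000 cells/well. Serially diluted compound added, then 4 days at 37 °C, 5% CO2. Growth read with WST-8 reagent after at least 1 h, absorbance at 450 nm. RS4;11, MOLM-13 and breast lines were grown in RPMI 1640; MV-4-11 and HL-60 in IMDM; all with 10% FBS. Mean ± SE, at least three independent experiments.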

RS4-11 = test: Antiproliferative activity against human RS4:11 cells expressing wild type p53 assessed as cell growth inhibition without interaction with cereblon after 4 days by WST-8 assay; format: functional, cell-based; conditions: RS4-11, 96 h; outline: as §1
MDA-MB-468 [2] = test: Antiproliferative activity against human MDA-MB-468 cells transfected with CRBN siRNA LQ-021086-10-0002 assessed as cell growth inhibition after 4 days by WST-8 assay; format: functional, cell-based; conditions: MDA-MB-468, 96 h
Outline: (§2)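 MDA-MB-231 or MDA-MB-468 cells transfected for 2 days using Lipofectamine RNAiMAX with MDM2 siRNA, one of two CRBN siRNAs, or non-targeting control siRNA. Compound then added and growth read by WST-8 at 450 nm.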

[3] = biological target: T1, E3 ubiquitin-protein ligase Mdm2 (Homo sapiens, UniProt Q00987); test: Induction of MDM2 degradation in human RS4:11 cells assessed as upregulation of p53 at 1 to 30 nM after 2 hrs by Western blot analysis; format: cell-based
Outline: (§3)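 Western blots of MDM2 and p53 protein were run on RS4;11 cells (wild-type p53) in RPMI 1640 with 10% FBS. 2×10^6 cells/well were treated at the indicated concentrations for 1 h or 2 h. Lysis was in ice-cold buffer with protease inhibitor, followed by probing with specific antibodies.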
Target sequence in this assay (Q00987 whole entry, looked up): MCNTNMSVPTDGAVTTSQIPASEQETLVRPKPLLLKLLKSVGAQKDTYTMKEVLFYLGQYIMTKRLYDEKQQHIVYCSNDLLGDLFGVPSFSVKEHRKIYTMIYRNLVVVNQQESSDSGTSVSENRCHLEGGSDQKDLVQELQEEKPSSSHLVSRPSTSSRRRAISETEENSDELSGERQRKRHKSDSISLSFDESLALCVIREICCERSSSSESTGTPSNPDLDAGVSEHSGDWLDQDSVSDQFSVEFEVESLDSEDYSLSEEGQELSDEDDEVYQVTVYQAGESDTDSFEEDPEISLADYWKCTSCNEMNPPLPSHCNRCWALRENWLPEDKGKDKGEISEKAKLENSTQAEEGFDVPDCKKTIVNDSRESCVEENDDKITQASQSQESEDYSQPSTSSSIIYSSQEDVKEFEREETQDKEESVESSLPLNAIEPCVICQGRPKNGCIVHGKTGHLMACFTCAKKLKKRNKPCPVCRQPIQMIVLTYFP

[4] = biological target: T1, E3 ubiquitin-protein ligase Mdm2; test: Displacement of PMDM6-F fluorescent probe from human recombinant His-tagged MDM2 (1 to 118 residues) after 15 mins by fluorescence polarization assay
Outline: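 Recombinant human His-tagged MDM2 (residues 1–118) with a FAM-labelled p53-based peptide as fluorescent probe; competitive fluorescence-polarization binding. Mean ± standard error from at least three independent experiments.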
Target sequence in this assay (Q00987 whole entry): as the sequence (Q00987 whole entry, looked up) above

[5] = biological target: GSPT1/E3 ubiquitin-protein ligase Mdm2 (Homo sapiens) (UniProt Q00987+P15170); test: Binding affinity to GSPT1/MDM2 in human MDA-MB-231 cells assessed as GSPT1 degradation at 0.1 to 1 uM after 2 hrs by Western blot analysis; format: cell-based
Sequence of GSPT1/E3 ubiquitin-protein ligase Mdm2 (Homo sapiens) (P15170 whole entry, looked up): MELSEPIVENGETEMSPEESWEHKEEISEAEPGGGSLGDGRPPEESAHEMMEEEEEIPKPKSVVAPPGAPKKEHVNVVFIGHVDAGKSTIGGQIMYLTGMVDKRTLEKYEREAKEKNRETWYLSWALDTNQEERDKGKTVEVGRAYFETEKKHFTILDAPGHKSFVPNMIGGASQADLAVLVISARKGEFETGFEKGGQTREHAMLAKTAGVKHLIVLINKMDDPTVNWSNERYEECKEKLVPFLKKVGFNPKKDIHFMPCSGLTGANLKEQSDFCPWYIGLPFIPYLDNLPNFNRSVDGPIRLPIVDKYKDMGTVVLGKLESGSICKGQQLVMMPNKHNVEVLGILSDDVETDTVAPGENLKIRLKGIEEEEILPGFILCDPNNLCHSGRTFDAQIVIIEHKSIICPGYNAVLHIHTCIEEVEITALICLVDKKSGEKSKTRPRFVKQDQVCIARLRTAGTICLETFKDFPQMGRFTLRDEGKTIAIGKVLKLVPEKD
Sequence of GSPT1/E3 ubiquitin-protein ligase Mdm2 (Homo sapiens) (Q00987 whole entry, looked up): as the sequence (Q00987 whole entry, looked up) above

MDA-MB-231 = test: Antiproliferative activity against human MDA-MB-231 cells transfected with CRBN siRNA LQ-021086-10-0002 assessed as cell growth inhibition after 4 days by WST-8 assay; format: functional, cell-based; conditions: MDA-MB-231, 72 h, in the assay text read “after 3 days” for “after 4 days”; outline: as §2
[6] = Antiproliferative activity against human RS4:11/IRMI-2 cells harboring p53 hotspot mutation Y236H/R249G assessed as cell growth inhibition without interaction with cereblon after 4 days by WST-8 assay; format: functional, cell-based; conditions: RS4-11, 96 h; outline: as §1
[7] = biological target: Cellular tumor antigen p53 (Homo sapiens) (UniProt P04637); test: Activation of p53 in human RS4:11 cells assessed as increase in PUMA mRNA expression at 3 nM after 1 to 2 hrs by qRT-PCR analysis; format: cell-based
Sequence of Cellular tumor antigen p53 (Homo sapiens) (P04637 whole entry, looked up): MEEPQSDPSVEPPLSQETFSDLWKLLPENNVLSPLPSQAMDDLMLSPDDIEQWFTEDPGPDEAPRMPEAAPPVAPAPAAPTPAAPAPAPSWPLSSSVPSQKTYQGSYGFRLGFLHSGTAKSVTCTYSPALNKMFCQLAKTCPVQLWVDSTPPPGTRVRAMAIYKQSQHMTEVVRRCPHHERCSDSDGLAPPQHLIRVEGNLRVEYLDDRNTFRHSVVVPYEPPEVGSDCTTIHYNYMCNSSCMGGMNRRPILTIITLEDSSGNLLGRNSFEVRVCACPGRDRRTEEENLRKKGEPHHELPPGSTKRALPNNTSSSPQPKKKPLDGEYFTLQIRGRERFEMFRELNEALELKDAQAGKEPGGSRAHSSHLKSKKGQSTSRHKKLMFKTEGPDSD
Outline: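 RS4;11 cells (RPMI 1640, 10% FBS, 37 °C, 5% CO2) treated with 3 nM or 10 nM compound; total RNA extracted and mRNA of p53 targets MDM2, CDKN1A, PUMA and BAX quantified by qRT-PCR. Mean ± standard error from at least three independent experiments.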

[8] = biological target: T1, E3 ubiquitin-protein ligase Mdm2; test: Induction of MDM2 degradation in human RS4:11 cells assessed as downregulation of MDM2 at 1 to 30 nM after 1 hr by Western blot analysis; format: cell-based; outline: as §3
Target sequence in this assay (Q00987 whole entry, looked up): as the sequence (Q00987 whole entry, looked up) above

MDA-MB-468 [9] = test: Antiproliferative activity against human MDA-MB-468 cells transfected with MDM2 siRNA assessed as cell growth inhibition after 4 days by WST-8 assay; format: functional, cell-based; conditions: MDA-MB-468, 96 h; outline: as §2
[10] = biological target: Eukaryotic peptide chain release factor GTP-binding subunit ERF3A (Homo sapiens, UniProt P15170); test: Induction of GSPT1 degradation in human MDA-MB-231 cells transfected with CRBN siRNA LQ-021086-11-0002 assessed as decrease in GSPT1 protein level at 0.1 uM after 2 to 24 hrs by Western blot analysis; format: cell-based
Sequence of Eukaryotic peptide chain release factor GTP-binding subunit ERF3A (P15170 whole entry): as the sequence (P15170 whole entry, looked up) above
Outline: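 MDA-MB-231 or MDA-MB-468 cells transfected 2 days with CRBN siRNA (Lipofectamine RNAiMAX; non-targeting siRNA as control), then exposed to 0.1 μM for 2 h or 24 h. Cell culture was RPMI 1640 with 10% FBS at 37 °C, 5% CO2. GSPT1 and cereblon protein were probed by Western blot.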

[11] = biological target: Protein cereblon/Eukaryotic peptide chain release factor GTP-binding subunit ERF3A/DNA damage-binding protein 1/Cullin-4A (Homo sapiens) (UniProt Q96SW2+Q16531+Q13619+P15170); test: Protac activity at GSPT1/CUL4/DDB1/CRBN in human RS4:11 cells expressing wild type p53 assessed as decrease in GSPT1 protein level by measuring fold change of protein level before and after treatment at 0.1 uM measured after 3 hrs relative to control
Sequence of Protein cereblon/Eukaryotic peptide chain release factor GTP-binding subunit ERF3A/DNA damage-binding protein 1/Cullin-4A (Homo sapiens) (P15170 whole entry, looked up): as above
Sequence of Protein cereblon/Eukaryotic peptide chain release factor GTP-binding subunit ERF3A/DNA damage-binding protein 1/Cullin-4A (Homo sapiens) (Q13619 whole entry, looked up): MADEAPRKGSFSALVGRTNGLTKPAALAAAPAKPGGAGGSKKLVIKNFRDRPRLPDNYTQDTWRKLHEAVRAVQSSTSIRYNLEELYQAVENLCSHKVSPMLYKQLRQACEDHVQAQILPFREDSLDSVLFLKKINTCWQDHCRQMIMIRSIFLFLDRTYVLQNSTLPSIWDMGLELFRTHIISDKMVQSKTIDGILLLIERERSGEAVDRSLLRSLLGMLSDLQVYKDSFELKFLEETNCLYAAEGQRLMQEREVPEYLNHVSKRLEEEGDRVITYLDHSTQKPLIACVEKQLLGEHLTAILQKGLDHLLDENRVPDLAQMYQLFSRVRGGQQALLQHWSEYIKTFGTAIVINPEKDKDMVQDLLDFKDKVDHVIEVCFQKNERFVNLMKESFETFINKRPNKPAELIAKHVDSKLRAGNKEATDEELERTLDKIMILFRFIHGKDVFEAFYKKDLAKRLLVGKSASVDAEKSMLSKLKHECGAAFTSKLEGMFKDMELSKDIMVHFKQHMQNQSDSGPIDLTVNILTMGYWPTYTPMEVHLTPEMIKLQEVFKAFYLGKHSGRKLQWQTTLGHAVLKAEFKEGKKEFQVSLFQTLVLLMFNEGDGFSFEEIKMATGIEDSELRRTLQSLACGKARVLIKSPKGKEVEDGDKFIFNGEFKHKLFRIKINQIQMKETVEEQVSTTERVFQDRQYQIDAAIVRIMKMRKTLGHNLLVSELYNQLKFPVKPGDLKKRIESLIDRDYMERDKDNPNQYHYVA
Sequence of Protein cereblon/Eukaryotic peptide chain release factor GTP-binding subunit ERF3A/DNA damage-binding protein 1/Cullin-4A (Homo sapiens) (Q16531 whole entry, looked up): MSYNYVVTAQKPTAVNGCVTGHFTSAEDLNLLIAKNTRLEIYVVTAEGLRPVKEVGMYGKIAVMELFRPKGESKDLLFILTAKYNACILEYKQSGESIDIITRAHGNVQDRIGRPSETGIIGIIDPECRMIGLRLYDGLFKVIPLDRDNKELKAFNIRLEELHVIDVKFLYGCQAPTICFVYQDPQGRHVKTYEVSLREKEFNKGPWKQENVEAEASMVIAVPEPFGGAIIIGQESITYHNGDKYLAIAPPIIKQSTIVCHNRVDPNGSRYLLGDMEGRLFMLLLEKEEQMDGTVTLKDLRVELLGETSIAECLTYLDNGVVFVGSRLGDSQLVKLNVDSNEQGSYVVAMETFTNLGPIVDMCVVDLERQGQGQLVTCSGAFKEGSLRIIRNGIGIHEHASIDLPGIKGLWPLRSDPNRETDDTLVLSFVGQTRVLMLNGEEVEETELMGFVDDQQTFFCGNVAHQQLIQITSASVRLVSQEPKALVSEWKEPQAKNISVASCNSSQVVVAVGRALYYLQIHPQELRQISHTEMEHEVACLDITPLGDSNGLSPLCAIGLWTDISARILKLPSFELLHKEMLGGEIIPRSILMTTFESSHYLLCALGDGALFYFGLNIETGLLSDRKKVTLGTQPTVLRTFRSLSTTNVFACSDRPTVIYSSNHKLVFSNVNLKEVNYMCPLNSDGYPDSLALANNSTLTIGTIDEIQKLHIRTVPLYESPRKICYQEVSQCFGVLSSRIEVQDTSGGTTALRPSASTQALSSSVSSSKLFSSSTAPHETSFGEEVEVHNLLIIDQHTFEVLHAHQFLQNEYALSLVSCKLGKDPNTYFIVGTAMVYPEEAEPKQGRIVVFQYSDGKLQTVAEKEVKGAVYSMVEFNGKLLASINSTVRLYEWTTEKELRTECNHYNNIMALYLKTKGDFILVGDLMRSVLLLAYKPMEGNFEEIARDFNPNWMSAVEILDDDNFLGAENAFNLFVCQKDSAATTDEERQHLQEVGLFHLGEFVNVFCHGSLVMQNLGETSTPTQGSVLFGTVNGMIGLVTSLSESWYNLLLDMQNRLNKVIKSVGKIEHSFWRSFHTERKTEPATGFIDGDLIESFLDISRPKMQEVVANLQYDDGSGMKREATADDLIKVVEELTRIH
Sequence of Protein cereblon/Eukaryotic peptide chain release factor GTP-binding subunit ERF3A/DNA damage-binding protein 1/Cullin-4A (Homo sapiens) (Q96SW2 whole entry, looked up): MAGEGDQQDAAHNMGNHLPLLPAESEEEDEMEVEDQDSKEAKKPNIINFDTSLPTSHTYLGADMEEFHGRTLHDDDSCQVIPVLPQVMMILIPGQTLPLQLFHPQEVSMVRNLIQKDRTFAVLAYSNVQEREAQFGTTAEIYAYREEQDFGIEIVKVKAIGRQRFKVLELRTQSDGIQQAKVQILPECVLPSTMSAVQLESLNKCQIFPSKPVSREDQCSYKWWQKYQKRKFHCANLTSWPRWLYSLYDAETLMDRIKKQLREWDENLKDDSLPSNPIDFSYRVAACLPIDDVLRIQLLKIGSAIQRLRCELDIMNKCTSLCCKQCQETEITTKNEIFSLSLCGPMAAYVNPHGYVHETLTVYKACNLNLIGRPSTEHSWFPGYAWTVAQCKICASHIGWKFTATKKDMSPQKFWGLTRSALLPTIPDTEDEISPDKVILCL

O=C1CCC(N2Cc3c(CCCCCNC(=O)[C@@H]4NC5(CCCCC5)[C@@]5(C(=O)Nc6cc(Cl)ccc65)[C@H]4c4cccc(Cl)c4F)cccc3C2=O)C(=O)N1 (stereo partly drawn)
IC50 (MDA-MB-468 [1]): 0.0264 µM | IC50 (RS4-11): 0.00017 µM | IC50 (MDA-MB-468 [2]): > 1 µM | Activity [3]: inactive | IC50 [4]: 0.0675 µM | Activity [5]: inactive | IC50 (MDA-MB-231): > 3 µM | IC50 [6]: 0.0026 µM | Activity [7]: inactive | Activity [8]: inactive | IC50 (MDA-MB-468 [9]): 0.0198 µM | Activity [10]: inactive | fold change [11]: 5.3
